This is an account of results in ChEMBL document CHEMBL1152767, “Synthesis and pharmacological evaluation of new arylpiperazines N-[4-[4-(aryl) piperazine-1-yl]-phenyl]-amine derivatives: putative role of 5-HT1A receptors” (2009).

The source made the active and inactive calls. The calls are words filed in the database; no cut-off is given here.

The subject of assay [1] is Rattus norvegicus. As to the kind of experiment: Anxiolytic activity in Wistar rat assessed as time spent into open arms at 3 mg/kg, ip administered 60 mins before evaluation and measured during 5 mins by elevated plus-maze test. Conditions: route intraperitoneal. It is filed as functional. A digest of the protocol: (§1)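 Male Wistar rats, 6–8 weeks, 120–150 g, given test agents ip (2 ml/kg; vehicle saline with 1% tween 80 and 1% DMSO) 60 min before testing; WAY-100635 0.5 mg/kg ip 15 min before treatment where used. Maze: two open, two closed arms 50 × 10 cm, raised 50 cm; rat placed centrally facing open arm; 5 min video recording; mean ± S.E.M., n = 8.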

Assay [2] has as its system Rattus norvegicus. As to the kind of experiment: Anxiolytic activity in Wistar rat assessed as number of entries into open arms at 3 mg/kg, ip administered 60 mins before evaluation and measured during 5 mins by elevated plus-maze test. It is filed as functional. Particulars: route intraperitoneal. A digest of the protocol: as §1
For assay [3], the system named is Rattus norvegicus. As to the kind of experiment: Anxiolytic activity in Wistar rat assessed as number of entries into closed arms at 3 mg/kg, ip administered 60 mins before evaluation and measured during 5 mins by elevated plus-maze test. In kind it is functional. Conditions: route intraperitoneal. The gist of the method: as §1
Assay [4] has as its system Rattus norvegicus. As to the kind of experiment: Anxiolytic activity in Wistar rat assessed as total number of entries at 3 mg/kg, ip administered 60 mins before evaluation and measured during 5 mins by elevated plus-maze test. In kind it is functional. Conditions: route intraperitoneal. A digest of the protocol: as §1
The subject of assay [5] is Rattus norvegicus. The assay can be described thus: Anxiolytic activity in ip dosed Wistar rat assessed as decrease in glyoxalase 1 activity in brain. In kind it is functional. More on the design: scale not given: the % may be the effect or the level left. A digest of the protocol:
(§2)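 Rat brain homogenised at 20% in 0.1 M potassium phosphate pH 7.4 with 0.25 M sucrose; spun 800g then 10,500g (4 °C) to give post-mitochondrial supernatant for glutathione reductase, and further 36,000g 1 h for cytosol for glyoxalase 1 (modified Racker method); protein by Lowry with BSA standard.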

Assay [6] relates to Rattus norvegicus. The assay can be described thus: Anxiolytic activity in ip dosed Wistar rat assessed as decrease in glutathione reductase activity in brain. In kind it is functional. More on the design: scale not given: the % may be the effect or the level left. The gist of the method:
as §2

For assay [7], the system named is Rattus norvegicus. As to the kind of experiment: Anxiolytic activity in Wistar rat assessed as decrease in time spent into open arms treated ip 60 mins before evaluation and measured during 5 mins by elevated plus-maze test in presence of WAY-100635. In kind it is functional. Set-up: scale not given: the % may be the effect or the level left. The gist of the method:
as §1

In assay [8] the test system is Rattus norvegicus. The assay can be described thus: Anxiolytic activity in Wistar rat assessed as blocked of time spent into open arms at 3 mg/kg, ip administered 60 mins before evaluation and measured during 5 mins by elevated plus-maze test in presence of 0.5 mg/kg, ip WAY-100635. It is filed as functional, organism-based. The gist of the method:
as §1

The test system of assay [9] is Rattus norvegicus. As to the kind of experiment: Anxiolytic activity in Wistar rat assessed as decrease in extracellular serotonin level in brain at 3 mg/kg, ip relative to control. In kind it is functional, organism-based. Set-up: dose 3 mg/kg. A digest of the protocol: (§3)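 Male Wistar rats dosed ip (vehicle saline/1% tween 80/1% DMSO), WAY-100635 0.5 mg/kg ip 15 min prior where used; decapitated 1 h after dosing, brains frozen at -80 °C. Tissue sonicated in 0.4 M perchloric acid, citrate/phosphate/EDTA added, centrifuged 12,000g at 4 °C; supernatant run on reversed-phase C18 HPLC with fluorescence detection (ex 280, em 340 nm).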

Assay [10] has as its system Rattus norvegicus. The assay can be described thus: Anxiolytic activity in Wistar rat assessed as decrease in extracellular serotonin level in brain at 3 mg/kg, ip in presence of WAY-100635 relative to control. Set-up: scale not given: the % may be the effect or the level left. Conditions: route intraperitoneal. It is filed as functional. A digest of the protocol:
as §3

In assay [11] the test system is Rattus norvegicus. As to the kind of experiment: Anxiolytic activity in ip dosed Wistar rat assessed as decrease in extracellular serotonin level in brain coadministered with WAY-100635 relative to control. In kind it is functional. More on the design: scale not given: the % may be the effect or the level left. A digest of the protocol: as §3
Assay [12] relates to Rattus norvegicus. The assay can be described thus: Anxiolytic activity in Wistar rat assessed as time spent into open arms at 5 mg/kg, ip administered 60 mins before evaluation and measured during 5 mins by elevated plus-maze test. In kind it is functional. Particulars: route intraperitoneal. A digest of the protocol: (§4)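 Male Wistar rats, 6–8 weeks, 120–150 g, housed at 25 ± 2 °C with free food and water. Dosed ip at 2 ml/kg in saline with 1% tween 80 and 1% DMSO, which alone served as control; n = 8. Maze arms 50 × 10 cm, 50 cm above floor. Rat placed centrally facing an open arm, recorded by camera between 9:00 and 15:00 h.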

The subject of assay [13] is Rattus norvegicus. The assay can be described thus: Anxiolytic activity in Wistar rat assessed as number of entries into open arms at 5 mg/kg, ip administered 60 mins before evaluation and measured during 5 mins by elevated plus-maze test. In kind it is functional. Particulars: route intraperitoneal. The gist of the method:
as §4

Assay [14] has as its system Rattus norvegicus. The assay can be described thus: Anxiolytic activity in Wistar rat assessed as number of entries into closed arms at 5 mg/kg, ip administered 60 mins before evaluation and measured during 5 mins by elevated plus-maze test. Particulars: route intraperitoneal. It is filed as functional. The gist of the method:
as §4

Assay [15] relates to Rattus norvegicus. The assay can be described thus: Anxiolytic activity in Wistar rat assessed as total number of entries at 5 mg/kg, ip administered 60 mins before evaluation and measured during 5 mins by elevated plus-maze test. In kind it is functional. Conditions: route intraperitoneal. A digest of the protocol:
as §4

For assay [16], the system named is Rattus norvegicus. As to the kind of experiment: Anxiolytic activity in Wistar rat assessed as time spent into open arms at 1 mg/kg, ip administered 60 mins before evaluation and measured during 5 mins by elevated plus-maze test. In kind it is functional. Conditions: route intraperitoneal. The gist of the method: as §4
Assay [17] relates to Rattus norvegicus. The assay can be described thus: Anxiolytic activity in Wistar rat assessed as number of entries into open arms at 1 mg/kg, ip administered 60 mins before evaluation and measured during 5 mins by elevated plus-maze test. In kind it is functional. Conditions: route intraperitoneal. The gist of the method: as §4
Assay [18] deals with Rattus norvegicus. The assay can be described thus: Anxiolytic activity in Wistar rat assessed as number of entries into closed arms at 1 mg/kg, ip administered 60 mins before evaluation and measured during 5 mins by elevated plus-maze test. In kind it is functional. Particulars: route intraperitoneal. The gist of the method:
as §4

Assay [19] concerns Rattus norvegicus. As to the kind of experiment: Anxiolytic activity in Wistar rat assessed as total number of entries at 1 mg/kg, ip administered 60 mins before evaluation and measured during 5 mins by elevated plus-maze test. In kind it is functional. Particulars: route intraperitoneal. A digest of the protocol: as §4

For the compound `O=C(Nc1ccc(N2CCN(CCc3ccccc3)CC2)cc1)c1ccc(Cl)nc1`, the Activity turned out to be 50.58% in assay [1], 22.9% in assay [2], 11.17 in [3] and 14.48 in assay [4].

`CCOC(=O)Nc1ccc(N2CCN(CCc3ccccc3)CC2)cc1`: the Activity in assay [1] turned out to be 53.94%; in assay [2] it was 28.49%; in assay [3], 9.91; in assay [4], 13.85.

For the compound `CCOC(=O)Nc1ccc(N2CCN(c3ccccc3)CC2)cc1`, the Activity in assay [1] was found to be 87.6%; in [2] it was 40.64%; in [3] it was 9.19; in assay [4], 15.48; in assay [5], 20%; in assay [6], 15%. Further, the Activity amounted to 35% in assay [7], 38% in assay [10] and 30% in assay [11]. For the same compound, in [8], the result was inactive. Further, the result in assay [9] was Active.

For `CC(=O)Nc1ccc(N2CCN(c3ccccc3Cl)CC2)cc1`, the Activity in assay [1] is given as 57.3%; in assay [2], 26.89%; in [3], 12.3; in assay [4] it was 16.82.

With `COc1ccccc1N1CCN(c2ccc(NC(=O)c3ccc(Cl)nc3)cc2)CC1`, the Activity in assay [1] turned out to be 54.69%; in assay [2], 28.42%; in assay [3] it was 10.93; in [4], 15.26.

As for `CCOC(=O)Nc1ccc(N2CCN(c3ccccc3OC)CC2)cc1`, the Activity is given as 84.36% in assay [1]; 35.23% in [2]; 11.8 in [3]; 18.21 in assay [4]; 17% in assay [5]; 12% in assay [6]. In addition, the figures for the Activity in assay [7], in assay [10] and in [11] were 20%, 32% and 24%, respectively. Besides, the outcome in assay [9] was Active.

For `O=C1CC2(CCCC2)CC(=O)N1CCCCN1CCN(c2ncccn2)CC1` [BUSPIRONE], the Activity worked out at 85.56% in assay [12], 37.52% in [13], 8.91 in [14] and 14.26 in assay [15].

For the compound `O=C(Nc1ccc(N2CCN(c3ccccc3Cl)CC2)cc1)c1ccc(Cl)nc1`, the Activity in assay [1] was 53.67%; in assay [2], 24.56%; in [3], 9.8; in [4] it was 12.98.

Regarding `O=C(Nc1ccc(N2CCN(c3ccccc3)CC2)cc1)c1ccc(Cl)nc1`, the Activity in assay [1] is reported as 56.94%; in assay [2], 27.48%; in assay [3], 11.94; in [4] it was 16.46.

Consider `CN1C(=O)CN=C(c2ccccc2)c2cc(Cl)ccc21` [DIAZEPAM], for which the Activity in [16] was determined as 105.36%; in assay [17], 45.16%; in assay [18] it was 10.13; in [19], 18.47.

Consider `COc1ccccc1N1CCN(c2ccc(NC(C)=O)cc2)CC1`, for which the Activity is listed as 58.77% in assay [1], 28.74% in [2], 9.01 in assay [3] and 15.45 in assay [4].

Take `CCOC(=O)Nc1ccc(N2CCN(c3ccccc3Cl)CC2)cc1`: the Activity in assay [1] worked out at 58.98%; in assay [2], 30.27%; in assay [3], 9.75; in assay [4], 13.98.

Turning to `CC(=O)Nc1ccc(N2CCN(c3ccccc3)CC2)cc1`, the Activity in assay [1] is reported as 62.67%; in assay [2] it was 29.42%; in [3], 10.08; in assay [4] it was 14.28.

Turning to `CC(=O)Nc1ccc(N2CCN(CCc3ccccc3)CC2)cc1`, the Activity came to 53.67% in assay [1], 25.98% in assay [2], 10.26 in [3] and 13.86 in assay [4].
